Screening results (PubChem BioAssay)
hERG rescue: compounds protecting human hERG from proarrhythmic drug block; 310,000 tested, 0.51% active; activation (rescue from dofetilide block), less the hit threshold, % at 10 µM; AID 1511; CHO-hERG, FluxOR thallium flux, dofetilide IC70 present; Q12809;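 active means activation above the mean of controls blocked by dofetilide plus 5 SD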;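 further: thallium influx through hERG after potassium depolarization seen as dye fluorescence rise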
KCNQ1 act: human KCNQ1 channel potentiation or activation; B-score at 10 µM; AID 2648; P51787; CHO-K1 KCNQ1, thallium flux FluxOR fluorescence; active compounds read high; 310,000 tested, 0.35% active;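 active means fluorescence ratio B-score, a plate-corrected score, at least three library SD, with initial intensity B-score within 5 SD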
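Material: CHO-K1 cells stably expressing KCNQ1. Medium: assay buffer for compound exposure, DMSO matched across wells. Reagent: K+/Tl+ depolarizing stimulus. Compound dosing: single-concentration screen. Times: 37 °C overnight plating, 90-min dark dye load, 20-min compound pretreatment. Technique: FluxOR Tl+ flux fluorescence.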
KCNK3 inh: human KCNK3 channel inhibition, primary screen; O14649; CHO-KCNK3 thallium flux, FluxOR fluorescence; active compounds read low; B-score at 10 µM; 340,000 tested, 0.84% active; AID 602410;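 active means B-score under library mean minus 4 SD, starting fluorescence ratio at most library mean plus 5 SD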;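 further: more negative B-score means stronger inhibition of thallium flux through KCNK3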
Target sequence (O14649 whole entry, looked up): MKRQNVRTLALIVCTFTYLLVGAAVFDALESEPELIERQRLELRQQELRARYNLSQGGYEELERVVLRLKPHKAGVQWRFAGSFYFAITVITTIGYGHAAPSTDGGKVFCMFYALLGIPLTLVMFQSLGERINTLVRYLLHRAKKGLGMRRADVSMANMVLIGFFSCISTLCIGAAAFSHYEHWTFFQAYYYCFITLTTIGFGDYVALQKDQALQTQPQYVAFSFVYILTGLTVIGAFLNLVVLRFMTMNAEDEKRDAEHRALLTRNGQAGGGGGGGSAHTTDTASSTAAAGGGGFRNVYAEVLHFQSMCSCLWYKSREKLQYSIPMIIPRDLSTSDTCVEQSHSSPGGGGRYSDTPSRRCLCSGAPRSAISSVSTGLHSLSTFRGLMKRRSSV
Kir21 block: inhibitors of mouse Kir2.1 inward-rectifier potassium channel; HEK293-Kir2.1, FluxOR thallium flux fluorescence; active compounds read low; B-score at 10 µM; 310,000 tested, 0.85% active; AID 1672;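 active means fluorescence ratio B-score at or below minus 3 SD of library scores, with starting-brightness B-score within 2 SD, cut at about -4.2 in these data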;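 further: channel flux triggered by added potassium and thallium sulfate stimulus; B-score of peak minus minimum fluorescence over baseline after thallium stimulus; more negative B-score means stronger Kir2.1 block with less thallium influx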
KCNK9 block: inhibitors of human KCNK9 two-pore domain potassium channel; Q9NPC2; HEK293 KCNK9, FluxOR thallium flux fluorescence; active compounds read low; B-score at 10 µM; 310,000 tested, 1.2% active; AID 488922;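 active means ratio B-score over 3 SD below the library mean, with starting fluorescence within 5 SD of its mean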;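 further: negative B-score means less thallium flux so channel inhibition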
KCNQ1 block: inhibitors of human KCNQ1 potassium channel | 310,000 tested, 1.3% active | CHO-K1 KCNQ1, FluxOR thallium flux fluorescence; active compounds read high | B-score at 10 µM;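 active means compounds whose thallium flux B-score, printed positive for inhibition, exceeds three library SD while starting fluorescence stays within three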;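 further: channel opened by potassium depolarization with thallium stimulus after 20 min compound exposure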
KCNK3 confirm: confirmation of human KCNK3 two-pore domain potassium channel inhibitors; shares compounds with KCNK3 inh; CHO-KCNK3 thallium flux, FluxOR fluorescence; 0% buffer, 100% carvedilol maximal block; ratio percent of control, % at 10 µM; 2,400 tested, 99% active; AID 651638;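 active means ratio percent of control, averaged over triplicates, above buffer control mean plus 5 SD, cut at about 64% in these data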;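 further: ratio is the fluorescence rise from min to max over baseline after thallium stimulus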
KCNK3 noninduced: counter-screen for KCNK3 inhibitors: effect in non-induced cells. shares compounds with KCNK3 inh. non-induced KCNK3 parental cells, FluxOR thallium flux; active compounds read low. thallium flux ratio (lower = more inhibition) at 10 µM. 2,400 tested, 40% active;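 active means thallium flux ratio, averaged over three wells, more than 5 SD below the buffer control mean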;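 further: host cells are CHO cells without KCNK3 induction; ratio is peak minus trough fluorescence over baseline then normalized to buffer controls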
An asterisk follows results filed as active; i = inactive; · = no result given. Hits are enriched below; roughly 3.7% of the tested compounds scored in any of these assays.

SMILES | hERG rescue | KCNQ1 act | KCNK3 inh | Kir21 block | KCNK9 block | KCNQ1 block | KCNK3 confirm | KCNK3 noninduced
Cc1ccc(C2=NS(=O)(=O)N(C)C(C(=O)Nc3ccc4c(c3)OCO4)=C2)cc1 | -10 | i | -10* | -0.24 | -6.7* | i | 122* | 0.14*
O=C(O)CN1C(=O)/C(=C\c2ccccc2OCc2ccc(Cl)cc2Cl)SC1=S | -6 | i | i | -0.14 | i | i | · | ·
COc1ccc(C(=O)NC(=S)N2CCN(C)CC2)cc1Br | -7 | i | i | 2 | i | i | · | ·
NC(=O)CSc1nc2cc(Cl)ccc2c(=O)n1C1CCCCC1 | -3 | i | -10* | -0.29 | i | i | 95* | i
CSC1=NSC2=NC(=O)/C(=C\c3ccc(OC(=O)c4ccco4)cc3)C(=N)N12 | -12 | i | i | -0.62 | i | i | · | ·
O=C(NCc1ccccn1)c1ccccc1OCc1ccc(F)cc1 | -17 | i | i | -1.1 | i | i | · | ·
COc1ccc(OCCSc2nc(C)nc3ccccc23)cc1 | -28 | i | -12* | 0.71 | i | i | 123* | i
O=C(Nc1ccc(CN2CCOCC2)cc1)c1ccc(-c2ccc(Cl)cc2Cl)o1 | -15 | i | -9.7* | -0.01 | i | i | 103* | i
O=C(Nc1ccc(Cl)cc1)N(Cc1cccs1)Cc1cccs1 | -4 | i | -12* | -0.04 | i | i | 130* | i
COc1ccc(NC(=O)COC(=O)c2c3c(nc4ccccc24)CCCC3)cc1Cl | -6 | i | -9.1* | -0.54 | -9.7* | i | 120* | 0.15*
Cc1ccc(S(=O)(=O)N(CC(=O)NCCC2=CCCCC2)Cc2ccccc2F)cc1 | -9 | i | -9.4* | 0.62 | i | i | 116* | i
Cc1ccc(S(=O)(=O)N(C)c2ccc(OCc3cccc(C)c3)cc2)cc1 | -14 | i | -9.3* | 0.2 | i | i | 108* | 0.15*
COc1ccc(OC)c(NC(=O)CN2C(=O)COc3ccc(S(=O)(=O)N4CCCC4)cc32)c1 | -6 | i | -10* | 0.81 | i | i | 96* | i
CC(=O)N(/N=C1/C(=O)Nc2ccccc21)c1ccccc1 | -9 | i | -9* | 1.7 | i | i | 125* | 0.12*
CCc1cc(CNC(=O)c2cc(COc3ccc(C)nc3)on2)on1 | -6 | i | -9.4* | 1.1 | i | i | 0 | i
O=C(NCC(=O)N1CCN(S(=O)(=O)c2ccccc2F)CC1)c1ccc(Br)o1 | -7 | i | i | 2.4 | i | i | · | ·
Cc1ccc(CNC(=O)Cn2c(=O)oc3ccccc32)o1 | -4 | i | -12* | 1 | i | i | 77* | i
O=C(Nc1nc(-c2cc3ccccc3oc2=O)cs1)c1ccco1 | 0 | i | i | 2.5 | i | i | · | ·
COc1ccccc1C(=O)Nc1ccccc1SC(=O)c1ccccc1OC | -20 | i | -9.4* | 0.11 | -13* | i | 113* | i
COc1ccc(OC)c(NC(=O)NCCc2c[nH]c3ccccc23)c1 | -6 | i | i | -0.72 | i | i | · | ·
Fc1ccc(-c2nnc(-c3ccc4ccccc4c3)o2)cc1 | · | · | i | · | · | · | · | ·
C=CCOc1ccc(C(=O)n2cc(C(=O)OC)c3ccccc32)cc1 | -2 | i | -9.3* | -0.45 | i | i | 114* | i
O=C(/C=C\Nc1ccccc1Br)c1ccc2c(c1)OCO2 | -10 | i | -12* | -2.8 | i | i | 118* | i
COc1cc(C)c(Cl)cc1S(=O)(=O)N1CCCC1 | -7 | i | i | -3.3 | i | i | · | ·
CCOc1ccccc1C(=O)NCC(=O)OCCOc1cccc(Cl)c1 | -15 | i | -10* | 1.5 | i | i | 100* | i
SMILES | hERG rescue | KCNQ1 act | KCNK3 inh | Kir21 block | KCNK9 block | KCNQ1 block | KCNK3 confirm | KCNK3 noninduced
COc1ccccc1NC(=O)c1ccc(COc2ccccc2OC)cc1 | -8 | i | -8.8* | -0.02 | i | i | 103* | i
CC(CN1CCN(Cc2ccccc2)CC1)OC(=O)c1ccco1 (configuration not stated) | -17 | i | i | -0.03 | i | i | · | ·
CC1CCCCC1NC(=O)COc1ncnc2sccc12 (configuration not stated) | · | · | i | · | · | · | · | ·
Cc1ccc(N(C(=O)c2csnn2)C(C(=O)NC(C)(C)C)c2cccnc2)cc1 (configuration not stated) | -17 | i | i | -0.92 | i | i | · | ·
COc1cccc(NC(=O)CN2C(=O)COc3ccc(Cl)cc32)c1 | -7 | i | -9.8* | -1.2 | i | i | 101* | i
N#CC1=C(N)NC(SCC(=O)Nc2ccccc2)=C(C#N)C12CCCCC2 | -7 | i | -9.5* | 2 | i | i | 106* | 0.14*
Cc1cc(C)c(OCCCNC2CCCC2)c(Br)c1 | -4 | i | i | -3.4 | i | i | · | ·
Cc1cc(-c2c(C)[nH]n(-c3ccc(Cl)cc3)c2=O)n[nH]1 | -8 | i | i | 1.4 | i | i | · | ·
CCCN1C(=O)/C(=C/c2cc(C)n(C)c2C)SC1=Nc1ccc(OC)cc1 | -8 | i | -11* | -0.76 | i | i | 101* | 0.15*
C=CCN(C(=O)Nc1ccc(OC)cc1)c1nnc(-c2ccncc2)s1 | -6 | i | -9.5* | -0.1 | i | i | 94* | i
CC1CCCC(C)N1CCNC(=O)CCc1nnc2n(Cc3ccccc3)c(=O)c3ccccc3n12 (configuration not stated) | -8 | i | i | 0.04 | i | i | · | ·
COc1cccc(Oc2ccc(C(F)(F)F)cc2NC(=O)CCc2nc3ccccc3c(=O)[nH]2)c1 | -15 | i | i | 0.92 | -7* | i | 97* | i
O=C(NCCSc1c[nH]c2ccccc12)c1c(F)cccc1F | -18 | i | -10* | 0.48 | i | i | 101* | i
COC(=O)c1sccc1NS(=O)(=O)c1ccccc1[N+](=O)[O-] | · | · | i | · | · | · | · | ·
Cc1ccc(-n2cc(C(=O)c3cc(Cl)ccc3O)cc(C#N)c2=O)cc1 | -8 | i | i | -0.46 | i | i | · | ·
Cn1c(SCc2ccccc2)nc2ccsc2c1=O | -11 | i | -9.8* | -1.2 | i | i | 104* | i
